Most compounds without a hit are left out; they make up all but 3.1% or so of the library.
DENV2 CPE rescue = DENV2-induced cell death inhibition; DENV2-infected cells, cytopathic effect rescue, plate reader; CPE inhibition, % at 9.99 µM; hit rate 1.7% among 350,000; AID 651640; in the data active = CPE inhibition above about 20%, passing the limit was not always enough; inconclusive = no clear call, values can overlap the other calls; tested in BHK-21 cells
miR122 inh = miR-122 inhibition in Huh7 cells; Huh7 miR-122 Renilla luciferase sensor, 48 h; neutral wells = 0, positive control = 100; activation (reporter increase), % at 12.5 µM; hit rate 0.3% among 340,000; AID 602342;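 active = mean replicate activation score at least 90 and every replicate individually at or above 90; inconclusive = only one of the two criteria met; inactive = neither criterion met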;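 note: higher luciferase means less miR-122 activity so hits act as miR-122 inhibitors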
Cneo AK release = causes C. neoformans cell lysis | AID 651654 | lysis activity, % at 15 µM | hit rate 0.2% among 360,000 | adenylate kinase release luminescence, 4 h; normalised: neutral wells 0, clomiphene wells 100;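 active = mean lysis activity across replicates of at least 80%, whatever share of replicates individually reach that level; inactive = mean lysis activity below 80%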
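Test system: log-phase Cryptococcus neoformans yeast cells; Quantity: yeast cell density of 5 × 10^6 cells/mL; Buffer or medium: YPD; Doses: single compound concentration per well; Timing: 4 h at 37 °C static, read 1 h later; Measured by: AK luminescence; Read-out basis: lysis from increased AK signal; Control set: Clomiphene as positive control.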
rRNA inh HTS = inhibitors of bacterial rRNA selective over humanized ribosomes; E. coli WT GFP vs humanized-ribosome RFP mutants, fluorescence, 24 h; hits give low values; DMSO median 0, no signal -100; GFP signal change (wild-type ribosome), % (no concentration beside the values); hit rate 1.6% among 350,000; AID 720706;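 active = significant combined selectivity score with lowered wild-type GFP, culture density cut under 30%, mutant RFP and density less affected; inactive = any of these conditions unmet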
E-selectin induc = E-selectin induction on HUVECs | activation, % at 7.58 µM | hit rate 0.37% among 260,000 | HUVEC E-selectin immunofluorescence imaging; normalized: neutral wells 0, TNF-alpha wells 100;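 active = mean E-selectin-positive cell signal at least 10% of the positive control, reached in at least 60% of replicates, without over 20% cell loss; inconclusive = no rule given, readout overlaps actives, possibly toxicity-flagged; inactive = the rest, including those meeting only one limit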
Target sequence (P16581 whole entry, looked up): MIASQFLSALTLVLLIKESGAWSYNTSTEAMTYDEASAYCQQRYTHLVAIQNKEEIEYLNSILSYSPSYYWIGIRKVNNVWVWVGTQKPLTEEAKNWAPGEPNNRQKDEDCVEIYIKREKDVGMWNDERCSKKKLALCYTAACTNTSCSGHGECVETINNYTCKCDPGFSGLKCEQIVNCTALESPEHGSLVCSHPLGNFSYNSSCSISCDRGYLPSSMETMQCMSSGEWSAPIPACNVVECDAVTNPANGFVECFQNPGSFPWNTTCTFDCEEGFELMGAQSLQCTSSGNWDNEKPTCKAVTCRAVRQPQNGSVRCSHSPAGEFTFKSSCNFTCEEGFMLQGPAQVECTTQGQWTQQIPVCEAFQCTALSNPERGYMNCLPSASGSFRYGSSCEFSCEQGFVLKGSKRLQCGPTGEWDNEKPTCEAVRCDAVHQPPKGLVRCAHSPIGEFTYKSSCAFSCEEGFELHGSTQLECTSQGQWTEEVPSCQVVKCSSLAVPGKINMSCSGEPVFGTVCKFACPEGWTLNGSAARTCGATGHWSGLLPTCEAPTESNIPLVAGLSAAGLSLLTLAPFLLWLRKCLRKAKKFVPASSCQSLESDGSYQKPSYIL
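Read-out basis: % PE-positive cells; Test system: HUVEC primary endothelial cells; Technique: immunofluorescence imaging; Dosing: single-point compound dose.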
HepG2 cytotox = kills or reduces viability of HepG2 cells | shares compounds with rRNA inh HTS | ATP luminescence, 72 h | activity change, negative = cytotoxicity, unspecified at 26 µM | 30 tested, under 10 active;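 active = compounds whose fitted half-maximal signal-loss concentration is at most twice their highest valid dose; inconclusive = flat curve with 30 to 70% signal loss, or poor fit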
AID977621 = growth inhibition of wild-type GFP E. coli, dose response, H69 mutant RFP, cherry-pick. shares compounds with rRNA inh HTS. E. coli wild-type GFP strain growth, fluorescence, 24 h. activity change, negative = inhibition at 50 µM. 1,900 tested, under 10 active. AID 977621;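 active = Wild-type ribosome reporter drop at least double the humanized mutant ribosome reporter drop, growth loss under a set limit; inconclusive = no clear call, values can overlap the other calls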;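 note: wild-type GFP and H69 mutant RFP strains grown together 50/50 in each well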
AID977628 = E. coli growth inhibition, wild-type GFP versus h24 humanized RFP strain, dose response, h24 mutant RFP vs wild-type GFP, cherry-pick; shares compounds with rRNA inh HTS; activity change, negative = inhibition at 50 µM; AID 977628; 1,900 tested, under 10 active; E. coli WT GFP strain growth, fluorescence, 24 h;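 active = compound lowering the normal-ribosome reporter at least twice as much as the humanized-ribosome reporter, growth loss under a set limit; inconclusive = no clear call, values can overlap the other calls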;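 note: wild-type GFP and h24 humanized RFP strains co-cultured 1 to 1 per well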
Each line names hits and unclear results; the compound was inactive in the other large screens (follow-up assays come after a bar, where shown); ! = not confirmed by another sample.

COc1ccc(C(=O)NCCC2=CCCCC2)cc1[N+](=O)[O-]	rRNA inh HTS -22 (no result: miR122 inh) | AID977621 inactive | AID977628 inactive
O=C(Nc1cc(S(=O)(=O)N2CCOCC2)ccc1N1CCOCC1)c1ccc([N+](=O)[O-])s1	rRNA inh HTS -18 (no result: E-selectin induc) | AID977621 inconclusive | AID977628 inactive
O=C(C1Cc2ccccc2CN1C(=O)c1ccccc1)N1CCN(c2ccccc2)CC1 (stereo not drawn)	rRNA inh HTS -22 (no result: E-selectin induc) | AID977621 inactive | AID977628 inactive
CO[C@H]1CN(C)C(=O)c2cc(NC(=O)Nc3ccccc3)ccc2OC[C@@H](C)N(C(=O)Nc2c(C)noc2C)C[C@H]1C	none (no result: miR122 inh)
CSc1nc2nc3c(cc2c(=O)n1-c1ccccc1C)CCCC3	rRNA inh HTS -30 | AID977621 inactive | AID977628 inactive
Fc1ccc(NC(=S)NCCN2CCOCC2)cc1	none (no result: miR122 inh, Cneo AK release)
CC1Cc2ccccc2N1C(=O)COc1ccc2c(c1)OCO2 (stereo not drawn)	rRNA inh HTS -22 | AID977628 inactive
COc1ccccc1-c1noc2ncnc(Nc3cccc(C)c3C)c12	rRNA inh HTS -16 | AID977621 inactive | AID977628 inactive
O=C(Cc1cccc(NC(=O)C2CCCN(C(=O)CCc3ccccc3)C2)c1)Nc1cccc(C(=O)N2CCCC2)c1 (stereo not drawn)	rRNA inh HTS -19 | AID977621 inconclusive
COc1ccccc1NC(=O)N1CC(=O)N2[C@H](CO)[C@@H](c3ccc(-c4cccc(C)c4)cc3)[C@@H]2C1	none (no result: miR122 inh, Cneo AK release)
COc1cc2c(cc1[N+](=O)[O-])-c1ccccc1C2	none (no result: rRNA inh HTS, E-selectin induc)
C[C@@H]1CCCCO[C@@H](CN(C)Cc2ccccc2)[C@@H](C)CN([C@H](C)CO)C(=O)c2cc(NS(=O)(=O)c3cn(C)cn3)ccc2O1	none
COc1cccc(NC(=O)C[C@@H]2CC[C@H]3[C@H](COc4ccc(NC(=O)C5CCOCC5)cc4C(=O)N3C)O2)c1	none (no result: DENV2 CPE rescue, Cneo AK release)
Cc1noc(C)c1NC(=O)N(C)C[C@H]1Oc2ccc(NS(=O)(=O)c3ccc(F)cc3)cc2CC(=O)N([C@H](C)CO)C[C@@H]1C	none (no result: DENV2 CPE rescue, miR122 inh, Cneo AK release, E-selectin induc)
O=C(Nc1ccccc1)[C@H]1[C@H](CO)[C@H]2Cn3c(ccc(C4=CCCCC4)c3=O)[C@H]2N1Cc1ccccn1	none (no result: miR122 inh, Cneo AK release)
COc1ccccc1-c1noc2ncnc(Nc3ccccc3C)c12	rRNA inh HTS -27 (no result: E-selectin induc) | AID977621 inactive | AID977628 inactive
CC(C)NC(=O)N(C)C[C@H]1OCCCC[C@H](C)Oc2ccc(NS(=O)(=O)c3ccc(Cl)cc3)cc2C(=O)N([C@@H](C)CO)C[C@@H]1C	none
CCCC#Cc1ccc([C@@H]2[C@H](CO)N3C(=O)CN(C(=O)c4ccccn4)C[C@@H]23)cc1	none (no result: miR122 inh, Cneo AK release)
Cc1ccccc1NC(=O)CSC1=C(C#N)C(c2ccsc2)CC(=O)N1 (stereo not drawn)	none (no result: DENV2 CPE rescue, rRNA inh HTS, E-selectin induc)
CCCN(Cc1ccco1)S(=O)(=O)c1ccc(OC)c(OC)c1	rRNA inh HTS -20 (no result: miR122 inh, Cneo AK release) | AID977621 inactive | AID977628 inactive
CN(CC(=O)Nc1cccc(F)c1)C(=O)Cn1c(=O)oc2ccccc21	rRNA inh HTS -17 (no result: E-selectin induc) | AID977621 inactive | AID977628 inactive
COc1cccc(CNC(=O)CCSCc2ccccc2F)c1	rRNA inh HTS -29 (no result: Cneo AK release) | AID977621 inactive
Cc1c(CCOC(=O)C23CC4CC(CC(C4)C2)C3)sc[n+]1Cc1ccccc1	rRNA inh HTS -27 (no result: E-selectin induc) | AID977621 inactive | AID977628 inactive
CCOC(=O)c1cc(C)nc(N2CCCCC2)c1C#N	rRNA inh HTS -21 (no result: miR122 inh, Cneo AK release) | AID977621 inactive
O=c1[nH]c(Cc2ccccc2)nc2scc(-c3ccccc3)c12	none (no result: DENV2 CPE rescue, rRNA inh HTS, E-selectin induc)
CCOCCCNC(=O)C(NC(=O)c1ccccc1O)c1ccc(C)cc1 (stereo not drawn)	rRNA inh HTS -19 (no result: Cneo AK release, E-selectin induc) | AID977621 inactive | AID977628 inactive
CC(=O)N1c2ccc(S(=O)(=O)N3CCC(C(=O)NCc4ccc(C)cc4)CC3)cc2CC1C (stereo not drawn)	none (no result: E-selectin induc)
COC(=O)CC#C[C@H](C)[C@@H](NS(=O)(=O)c1ccc([N+](=O)[O-])cc1)C(C)(C)C	rRNA inh HTS -13 (no result: miR122 inh, Cneo AK release) | AID977621 inconclusive | AID977628 inconclusive
O=C(Cc1cccc2ccccc12)Nc1ccccc1C(=O)O	rRNA inh HTS -35 (no result: DENV2 CPE rescue) | AID977621 inactive
C[C@@H](NC(=O)C[C@@H]1CC[C@@H](NC(=O)Cc2ccccn2)[C@H](CO)O1)c1ccccc1	none
O=C(COC(=O)C12CC3CC(CC(O)(C3)C1)C2)Nc1ccc(Cl)cc1F	none
CN(C)C(=O)c1cccc(-c2ccc([C@@H]3[C@@H](CO)N(C(=O)C4CCC4)[C@H]3C#N)cc2)c1	none (no result: miR122 inh)
Cc1ccc(NC(=O)c2ccc([N+](=O)[O-])s2)cc1S(=O)(=O)N1CCOCC1	rRNA inh HTS -40 (no result: E-selectin induc) | AID977621 inconclusive | AID977628 inactive
Cc1[nH]n2c(=O)c3c(nc2c1-c1ccc(F)cc1)CCCC3	none (no result: Cneo AK release, E-selectin induc)
CC(=O)NCCOc1nc(N2CCCCC2)nc(N2CCCCC2)n1	rRNA inh HTS -25.2 | AID977621 inactive | AID977628 inactive
C[C@@H](NC(=O)C[C@H]1C=C[C@@H](NC(=O)C2CCC2)[C@H](CO)O1)c1ccccc1	none (no result: miR122 inh)
COc1cc2c(cc1[N+](=O)[O-])-c1ccc([N+](=O)[O-])cc1C2	rRNA inh HTS -23 | HepG2 cytotox inactive | AID977628 inconclusive
N#Cc1cccc(NC(=O)Cc2ccsc2)c1	none (no result: miR122 inh, E-selectin induc)
Cc1ccc(S(=O)(=O)N2CCCCC2C(=O)N2CCN(c3ccccc3F)CC2)cc1 (stereo not drawn)	rRNA inh HTS -20 (no result: miR122 inh, Cneo AK release, E-selectin induc) | AID977621 inactive | AID977628 inactive
Cc1cc(N(C)C)c(C#N)c(N2CCCCC2)n1	none (no result: DENV2 CPE rescue, rRNA inh HTS)
Cc1cc(C(=O)Nc2cccc3c2O[C@@H](CN(C)CC2CCCCC2)[C@H](C)CN([C@H](C)CO)C3=O)n(C)n1	none
COC(=O)c1cc(C(=O)Cc2ccccc2)c[nH]1	rRNA inh HTS -21.9 (no result: miR122 inh, Cneo AK release) | AID977621 inactive
COC(=O)c1ccc2nc(-c3cccc(Br)c3)c(Cc3ccsc3)n2c1	rRNA inh HTS -34 | AID977621 inconclusive
O=C(CCC(=O)c1cccs1)OCC(=O)c1ccc(Cl)s1	rRNA inh HTS -18 (no result: DENV2 CPE rescue, miR122 inh, E-selectin induc) | AID977621 inactive
O=S(=O)(NCc1cc(-c2ccccc2)no1)c1ccccc1Cl	rRNA inh HTS -20.8 (no result: Cneo AK release, E-selectin induc) | AID977621 inactive | AID977628 inactive
CCCNC(=O)N[C@@H]1CC[C@@H](CC(=O)N2CCN(C)CC2)O[C@@H]1CO	none (no result: miR122 inh)
Cc1ccc(NC(=O)CSc2ccc(Br)cc2)cc1S(=O)(=O)N1CCOCC1	none (no result: miR122 inh, Cneo AK release, E-selectin induc)

Source: PubChem (Broad Institute)
